In ChEMBL document CHEMBL4382192, “Discovery of a potent dual ALK and EGFR T790M inhibitor” (Eur J Med Chem, 2017):

Key:
[1] = target: Tyrosine-protein kinase ABL1 (Homo sapiens) (UniProt P00519); assay: Binding affinity to wild-type human non-phosphorylated ABL1 (S229 to K512 residues) expressed in mammalian expression system assessed as residual binding level at 1 uM by Kinomescan method relative to control
[2] = target: STE20-like serine/threonine-protein kinase (Homo sapiens, UniProt Q9H2G2); assay: Inhibition of recombinant full length GST-tagged human SLK expressed in baculovirus expression system by LanthaScreen assay
Chain of STE20-like serine/threonine-protein kinase (Q9H2G2 whole entry, the tested form may be a part): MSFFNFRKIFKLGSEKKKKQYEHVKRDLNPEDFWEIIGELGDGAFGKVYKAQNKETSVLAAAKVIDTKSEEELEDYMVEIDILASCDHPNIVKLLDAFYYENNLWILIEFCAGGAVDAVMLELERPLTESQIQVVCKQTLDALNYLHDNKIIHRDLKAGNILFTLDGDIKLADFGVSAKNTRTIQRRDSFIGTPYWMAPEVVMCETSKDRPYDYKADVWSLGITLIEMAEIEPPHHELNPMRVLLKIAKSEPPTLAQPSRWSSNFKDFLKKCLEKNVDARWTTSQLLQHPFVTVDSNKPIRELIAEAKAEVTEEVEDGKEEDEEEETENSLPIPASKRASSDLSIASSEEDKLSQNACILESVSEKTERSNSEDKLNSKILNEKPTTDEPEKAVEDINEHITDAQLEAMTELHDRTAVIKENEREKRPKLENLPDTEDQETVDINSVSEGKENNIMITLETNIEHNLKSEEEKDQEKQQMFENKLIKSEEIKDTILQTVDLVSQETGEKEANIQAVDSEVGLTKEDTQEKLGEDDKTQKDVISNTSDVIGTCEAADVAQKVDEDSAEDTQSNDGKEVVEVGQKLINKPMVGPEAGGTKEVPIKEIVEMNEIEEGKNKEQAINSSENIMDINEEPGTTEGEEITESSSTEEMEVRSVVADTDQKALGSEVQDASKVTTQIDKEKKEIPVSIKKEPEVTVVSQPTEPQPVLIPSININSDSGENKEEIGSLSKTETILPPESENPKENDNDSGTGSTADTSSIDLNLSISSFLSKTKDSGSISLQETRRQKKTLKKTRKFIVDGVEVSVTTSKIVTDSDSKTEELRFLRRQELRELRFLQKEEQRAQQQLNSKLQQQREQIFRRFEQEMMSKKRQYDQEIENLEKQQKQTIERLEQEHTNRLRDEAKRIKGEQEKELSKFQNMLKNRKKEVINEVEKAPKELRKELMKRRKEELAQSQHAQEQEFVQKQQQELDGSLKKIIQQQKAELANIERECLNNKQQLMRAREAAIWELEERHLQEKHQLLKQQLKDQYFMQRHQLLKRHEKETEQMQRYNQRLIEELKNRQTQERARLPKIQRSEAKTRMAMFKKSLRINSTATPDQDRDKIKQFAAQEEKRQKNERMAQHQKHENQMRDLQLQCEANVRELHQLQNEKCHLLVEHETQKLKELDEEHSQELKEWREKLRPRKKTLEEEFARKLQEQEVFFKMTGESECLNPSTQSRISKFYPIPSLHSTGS

[3] = target: Serine/threonine-protein kinase ICK (Homo sapiens) (UniProt Q9UPZ9); assay: Binding affinity to wild-type human partial length ICK (M1 to P314 residues) expressed in mammalian expression system assessed as residual binding level at 1 uM by Kinomescan method relative to control
Chain of Serine/threonine-protein kinase ICK (Homo sapiens) (Q9UPZ9 whole entry, the tested form may be a part): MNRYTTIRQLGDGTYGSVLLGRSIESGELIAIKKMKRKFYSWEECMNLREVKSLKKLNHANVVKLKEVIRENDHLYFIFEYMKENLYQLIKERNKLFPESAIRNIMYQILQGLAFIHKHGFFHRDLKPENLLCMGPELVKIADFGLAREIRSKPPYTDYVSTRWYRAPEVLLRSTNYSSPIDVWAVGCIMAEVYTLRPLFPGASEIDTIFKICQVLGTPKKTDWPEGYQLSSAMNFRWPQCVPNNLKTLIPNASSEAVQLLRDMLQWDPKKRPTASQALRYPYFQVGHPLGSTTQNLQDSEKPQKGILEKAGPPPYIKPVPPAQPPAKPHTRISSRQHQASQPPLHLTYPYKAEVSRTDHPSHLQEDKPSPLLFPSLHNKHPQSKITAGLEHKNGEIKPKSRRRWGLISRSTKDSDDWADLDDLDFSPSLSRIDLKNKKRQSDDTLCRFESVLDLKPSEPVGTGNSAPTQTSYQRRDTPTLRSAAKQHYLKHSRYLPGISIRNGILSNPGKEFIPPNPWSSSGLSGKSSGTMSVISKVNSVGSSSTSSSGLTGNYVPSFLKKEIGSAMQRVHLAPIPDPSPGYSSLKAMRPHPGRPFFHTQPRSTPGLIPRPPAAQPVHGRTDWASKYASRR

[4] = target: Serine/threonine-protein kinase MAK (Homo sapiens) (UniProt P20794); assay: Binding affinity to wild-type human partial length MAK (M1 to P314 residues) expressed in bacterial expression system assessed as residual binding level at 1 uM by Kinomescan method relative to control
[5] = target: Homeodomain-interacting protein kinase 1 (Homo sapiens) (UniProt Q86Z02); assay: Binding affinity to wild-type human partial length HIPK1 (M146 to I555 residues) expressed in mammalian expression system assessed as residual binding level at 1 uM by Kinomescan method relative to control
[6] = target: Dual specificity tyrosine-phosphorylation-regulated kinase 1B (Homo sapiens) (UniProt Q9Y463); assay: Binding affinity to wild-type human full length DYRK1B (M1 to S629 residues) expressed in bacterial expression system assessed as residual binding level at 1 uM by Kinomescan method relative to control
[7] = target: Atypical kinase COQ8B, mitochondrial (Homo sapiens) (UniProt Q96D53); assay: Binding affinity to wild-type human full length ADCK4 (M1 to S544 residues) expressed in bacterial expression system assessed as residual binding level at 1 uM by Kinomescan method relative to control
[8] = target: Transient receptor potential cation channel subfamily M member 6 (Homo sapiens) (UniProt Q9BX84); assay: Binding affinity to wild-type human partial length TRPM6 (Q1723 to I1998 residues) expressed in mammalian expression system assessed as residual binding level at 1 uM by Kinomescan method relative to control
[9] = target: Mitogen-activated protein kinase kinase kinase 3 (Homo sapiens) (UniProt Q99759); assay: Binding affinity to wild-type human partial length MAP3K3 (E320 to Y626 residues) expressed in mammalian expression system assessed as residual binding level at 1 uM by Kinomescan method relative to control
[10] = target: 5'-AMP-activated protein kinase catalytic subunit alpha-2 (Homo sapiens) (UniProt P54646); assay: Binding affinity to wild-type human partial length AMPK alpha2 (M1 to E306 residues) expressed in bacterial expression system assessed as residual binding level at 1 uM by Kinomescan method relative to control
Chain of 5'-AMP-activated protein kinase catalytic subunit alpha-2 (Homo sapiens) (P54646 whole entry, looked up, the tested form may be a part): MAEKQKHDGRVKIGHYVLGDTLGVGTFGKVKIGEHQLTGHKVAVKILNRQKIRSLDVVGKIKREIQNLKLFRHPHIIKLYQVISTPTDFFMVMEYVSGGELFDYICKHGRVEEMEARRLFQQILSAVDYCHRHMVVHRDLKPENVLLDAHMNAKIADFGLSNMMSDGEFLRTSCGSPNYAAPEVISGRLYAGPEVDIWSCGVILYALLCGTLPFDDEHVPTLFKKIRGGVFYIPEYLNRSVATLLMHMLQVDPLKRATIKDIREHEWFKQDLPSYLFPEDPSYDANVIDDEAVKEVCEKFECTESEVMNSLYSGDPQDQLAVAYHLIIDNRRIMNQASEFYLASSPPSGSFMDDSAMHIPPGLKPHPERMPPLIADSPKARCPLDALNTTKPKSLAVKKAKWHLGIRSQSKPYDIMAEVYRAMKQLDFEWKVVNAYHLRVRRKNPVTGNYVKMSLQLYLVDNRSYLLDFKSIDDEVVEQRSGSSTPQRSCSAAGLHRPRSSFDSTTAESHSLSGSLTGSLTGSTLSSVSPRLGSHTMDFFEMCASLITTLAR

[11] = target: Serine/threonine-protein kinase PRP4 homolog (Homo sapiens) (UniProt Q13523); assay: Binding affinity to wild-type human partial length PRP4 (D657 to I1007 residues) expressed in bacterial expression system assessed as residual binding level at 1 uM by Kinomescan method relative to control
Chain of Serine/threonine-protein kinase PRP4 homolog (Homo sapiens) (Q13523 whole entry, the tested form may be a part): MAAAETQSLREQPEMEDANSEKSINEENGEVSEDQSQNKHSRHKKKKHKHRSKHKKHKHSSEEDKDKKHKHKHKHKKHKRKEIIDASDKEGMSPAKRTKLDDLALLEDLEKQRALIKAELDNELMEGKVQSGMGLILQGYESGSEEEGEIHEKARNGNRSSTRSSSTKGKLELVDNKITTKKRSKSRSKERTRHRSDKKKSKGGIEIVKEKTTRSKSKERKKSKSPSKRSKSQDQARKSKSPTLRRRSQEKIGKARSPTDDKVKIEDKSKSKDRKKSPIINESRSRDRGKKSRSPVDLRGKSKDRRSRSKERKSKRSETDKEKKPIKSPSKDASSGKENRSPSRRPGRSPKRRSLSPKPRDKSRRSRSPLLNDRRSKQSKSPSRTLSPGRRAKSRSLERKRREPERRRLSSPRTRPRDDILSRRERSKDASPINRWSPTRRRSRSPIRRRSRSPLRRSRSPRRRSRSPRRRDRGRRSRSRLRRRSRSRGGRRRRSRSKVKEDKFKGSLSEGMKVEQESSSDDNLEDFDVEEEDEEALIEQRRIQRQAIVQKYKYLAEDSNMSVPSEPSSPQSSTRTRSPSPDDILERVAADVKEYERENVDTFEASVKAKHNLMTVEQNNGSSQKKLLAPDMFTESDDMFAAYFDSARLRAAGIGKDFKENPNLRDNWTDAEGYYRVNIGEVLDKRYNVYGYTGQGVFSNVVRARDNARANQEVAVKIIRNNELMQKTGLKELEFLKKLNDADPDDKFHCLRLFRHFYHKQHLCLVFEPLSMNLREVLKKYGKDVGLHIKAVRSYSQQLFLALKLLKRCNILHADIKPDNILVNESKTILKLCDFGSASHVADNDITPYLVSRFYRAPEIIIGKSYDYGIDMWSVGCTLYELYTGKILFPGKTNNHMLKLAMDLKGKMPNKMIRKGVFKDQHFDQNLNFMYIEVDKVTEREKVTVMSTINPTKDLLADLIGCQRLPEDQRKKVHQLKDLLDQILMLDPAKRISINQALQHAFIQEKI

[12] = target: Calcium-dependent protein kinase 1 (Plasmodium falciparum) (UniProt P62344); assay: Binding affinity to wild-type Plasmodium falciparum full length CDPK1 (M1 to S524 residues) expressed in mammalian expression system assessed as residual binding level at 1 uM by Kinomescan method relative to control
[13] = AUClast in mouse at 2 mg/kg, iv; format: ADME, organism-based; set-up: dose 2 mg/kg, route intravenous, time 0 - last; conditions: in vivo
[14] = target: LIM domain kinase 1 (Homo sapiens) (UniProt P53667); assay: Binding affinity to wild-type human full length LIMK1 (M1 to D647 residues) expressed in bacterial expression system assessed as residual binding level at 1 uM by Kinomescan method relative to control
In short: (§1)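 Single-point kinome-wide KINOMEscan binding panel, test compound at 1 μM, run by the provider's standard protocol.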

[15] = tested on: Epidermal growth factor receptor (Homo sapiens), P00533 [UNDEFINED MUTATION]; assay: Binding affinity to human partial length EGFR S752-I759del mutant expressed in bacterial expression system assessed as residual binding level at 1 uM by Kinomescan method relative to control
In short: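 Kinome-wide selectivity panel run by the KINOMEscan method, with the test compound at a single concentration of 1 μM. Wild-type and mutant kinases were profiled in the same screen.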

[16] = target: Homeodomain-interacting protein kinase 2 (Homo sapiens) (UniProt Q9H2X6); assay: Binding affinity to wild-type human partial length HIPK2 (M153 to S564 residues) expressed in mammalian expression system assessed as residual binding level at 1 uM by Kinomescan method relative to control
[17] = target: Serine/threonine-protein kinase PLK4 (Homo sapiens) (UniProt O00444); assay: Binding affinity to wild-type human partial length PLK4 (M1 to S273 residues) expressed in mammalian expression system assessed as residual binding level at 1 uM by Kinomescan method relative to control
[18] = target: STE20/SPS1-related proline-alanine-rich protein kinase (Homo sapiens) (UniProt Q9UEW8); assay: Binding affinity to wild-type human partial length STK39 (P43 to I357 residues) expressed in mammalian expression system assessed as residual binding level at 1 uM by Kinomescan method relative to control
[19] = target: G protein-coupled receptor kinase 3 (Homo sapiens) (UniProt P35626); assay: Binding affinity to wild-type human full length GRK3 (M1 to L688 residues) expressed in mammalian expression system assessed as residual binding level at 1 uM by Kinomescan method relative to control; in short: as §1
[20] = target: Myosin light chain kinase (Homo sapiens) (UniProt Q32MK0); assay: Binding affinity to wild-type human partial length MLCK (D488 to K800 residues) expressed in bacterial expression system assessed as residual binding level at 1 uM by Kinomescan method relative to control
[21] = target: Tyrosine-protein kinase CSK (Homo sapiens) (UniProt P41240); assay: Binding affinity to wild-type human full length CSK (M1 to L450 residues) expressed in bacterial expression system assessed as residual binding level at 1 uM by Kinomescan method relative to control
[22] = target: Death-associated protein kinase 2 (Homo sapiens) (UniProt Q9UIK4); assay: Binding affinity to wild-type human full length DAPK2 (M1 to S370 residues) expressed in bacterial expression system assessed as residual binding level at 1 uM by Kinomescan method relative to control
Chain of Death-associated protein kinase 2 (Homo sapiens) (Q9UIK4 whole entry, looked up, the tested form may be a part): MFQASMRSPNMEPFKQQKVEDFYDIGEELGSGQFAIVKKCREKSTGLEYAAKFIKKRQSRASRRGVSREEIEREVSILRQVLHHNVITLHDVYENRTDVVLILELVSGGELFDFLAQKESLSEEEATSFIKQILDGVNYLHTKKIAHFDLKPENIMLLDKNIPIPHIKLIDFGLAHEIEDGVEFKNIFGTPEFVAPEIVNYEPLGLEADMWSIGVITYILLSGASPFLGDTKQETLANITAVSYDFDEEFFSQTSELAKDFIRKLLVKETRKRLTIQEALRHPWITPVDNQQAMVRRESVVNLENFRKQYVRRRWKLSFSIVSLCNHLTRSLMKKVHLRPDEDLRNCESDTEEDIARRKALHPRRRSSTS

[23] = target: Hormonally up-regulated neu tumor-associated kinase (Homo sapiens) (UniProt P57058); assay: Binding affinity to wild-type human partial length HUNK (A31 to K354 residues) expressed in bacterial expression system assessed as residual binding level at 1 uM by Kinomescan method relative to control
[24] = target: Serine/threonine-protein kinase 36 (Homo sapiens) (UniProt Q9NRP7); assay: Binding affinity to wild-type human partial length STK36 (M1 to T271 residues) expressed in bacterial expression system assessed as residual binding level at 1 uM by Kinomescan method relative to control
[25] = Drug uptake in mouse lung at 2 mg/kg, iv after 8 hrs; format: ADME, organism-based; conditions: read-out: Drug uptake

Chain of Tyrosine-protein kinase ABL1 (Homo sapiens) (P00519 whole entry, the tested form may be a part): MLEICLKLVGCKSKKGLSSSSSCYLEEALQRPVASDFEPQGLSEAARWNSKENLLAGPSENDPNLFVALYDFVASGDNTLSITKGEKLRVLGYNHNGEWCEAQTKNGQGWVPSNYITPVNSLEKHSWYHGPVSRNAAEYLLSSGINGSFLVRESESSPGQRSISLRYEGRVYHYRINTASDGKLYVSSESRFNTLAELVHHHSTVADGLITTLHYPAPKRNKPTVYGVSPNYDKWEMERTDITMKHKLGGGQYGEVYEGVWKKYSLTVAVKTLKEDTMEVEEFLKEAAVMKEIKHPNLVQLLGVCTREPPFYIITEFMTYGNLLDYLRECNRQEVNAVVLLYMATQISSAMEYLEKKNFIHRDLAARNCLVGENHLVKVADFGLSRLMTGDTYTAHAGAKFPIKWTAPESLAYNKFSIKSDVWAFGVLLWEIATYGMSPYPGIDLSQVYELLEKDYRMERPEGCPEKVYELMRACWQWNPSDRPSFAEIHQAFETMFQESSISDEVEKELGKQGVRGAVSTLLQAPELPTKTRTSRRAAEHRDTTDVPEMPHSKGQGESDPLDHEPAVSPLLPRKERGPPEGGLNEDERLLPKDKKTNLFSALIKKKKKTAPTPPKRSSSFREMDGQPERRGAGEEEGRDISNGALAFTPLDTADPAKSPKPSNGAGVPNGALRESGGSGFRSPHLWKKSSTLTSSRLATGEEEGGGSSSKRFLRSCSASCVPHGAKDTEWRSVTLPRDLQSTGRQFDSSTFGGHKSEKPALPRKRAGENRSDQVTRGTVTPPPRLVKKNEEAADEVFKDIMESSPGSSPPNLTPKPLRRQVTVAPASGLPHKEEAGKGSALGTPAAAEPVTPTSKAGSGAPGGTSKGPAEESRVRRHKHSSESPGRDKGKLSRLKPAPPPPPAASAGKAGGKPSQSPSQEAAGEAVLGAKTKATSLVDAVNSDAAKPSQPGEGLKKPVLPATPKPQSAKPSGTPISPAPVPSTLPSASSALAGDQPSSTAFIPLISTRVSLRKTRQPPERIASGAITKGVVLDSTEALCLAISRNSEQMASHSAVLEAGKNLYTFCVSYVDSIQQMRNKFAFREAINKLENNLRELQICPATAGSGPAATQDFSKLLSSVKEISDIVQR

Compound `C=CC(=O)Nc1cc(Nc2ncc(Cl)c(Nc3ccccc3S(=O)(=O)C(C)C)n2)c(OC)cc1N(C)CCN(C)C` has an Activity [1] of 8.4%, an IC50 [2] of 58 nM and an Activity [3] of 65%. It also gave an Activity [4] of 100%, an Activity [5] of 57% and an Activity [6] of 48%. The Activity [7] was 43%, the Activity [8] was 52% and the Activity [9] was 17%. It also gave an Activity [10] of 23%, an Activity [11] of 82% and an Activity [12] of 93%. The AUC(0-t) [13] was 1290 ng·h/mL, the Activity [14] was 87% and the Activity [15] was 2.4%. The Activity [16] was 94%, the Activity [17] was 0.35% and the Activity [18] was 20%. The Activity [19] was 100%, the Activity [20] was 100% and the Activity [21] was 69%. It also gave an Activity [22] of 47%, an Activity [23] of 39% and an Activity [24] of 88%. For the same compound, the concentration at 8 h [25] was 110 nM.
